ChEMBL document CHEMBL1139042, “1,3-Disubstituted-imidazo[1,5-a]pyrazines as insulin-like growth-factor-I receptor (IGF-IR) inhibitors” (Bioorg Med Chem Lett, 2007)
pIC50: −log10 of the molar value.

How the values were obtained:
[1] = molecular target: T1, Insulin-like growth factor 1 receptor (Homo sapiens, UniProt P08069); test: Inhibition of human recombinant GST-IGF1R activity
[2] = molecular target: T1, Insulin-like growth factor 1 receptor; test: Inhibition of IGF1-stimulated phosphorylation of human recombinant IGF1R expressed in NIH3T3 cells; format: cell-based
[3] = Cmax in CD1 mouse at 50 mg/kg, po; format: ADME, organism-based; set-up: dose 50 mg/kg, route oral; settings: in vivo
Outline: (§1)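 Female CD-1 mice, 6–10 weeks old, received a single 1 mg/kg IV tail-vein dose or a single 50 mg/kg oral gavage dose. The oral vehicle varied by compound: 30:70 PEG-400:WFI with Labrafil, 50:50 PEG-400:WFI, or 50:50 PEG-400:5% citric acid. Three animals were sacrificed per timepoint and blood was taken into EDTA by cardiac puncture. Plasma (1500g, 10 min) was methanol-precipitated and analysed by HPLC-MS/MS against spiked mouse-plasma calibrants. Parameters came from non-compartmental analysis of median (n=3) concentrations.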

[4] = AUC (0 to infinity) in CD1 mouse at 50 mg/kg, po; format: ADME, organism-based; set-up: time infinity, dose 50 mg/kg, route oral; settings: plasma; outline: as §1
[5] = Oral bioavailability in CD1 mouse at 50 mg/kg, po; format: ADME, organism-based; settings: in vivo; outline: as §1
[6] = Half life in CD1 mouse at 1 mg/kg, iv; format: ADME, organism-based; set-up: dose 1 mg/kg, route intravenous; settings: in vivo; outline: as §1
[7] = molecular target: Tyrosine-protein kinase ABL1 (Homo sapiens) (UniProt P00519); test: Inhibition of Abl at 10 uM
Tyrosine-protein kinase ABL1 (Homo sapiens), sequence (P00519 whole entry): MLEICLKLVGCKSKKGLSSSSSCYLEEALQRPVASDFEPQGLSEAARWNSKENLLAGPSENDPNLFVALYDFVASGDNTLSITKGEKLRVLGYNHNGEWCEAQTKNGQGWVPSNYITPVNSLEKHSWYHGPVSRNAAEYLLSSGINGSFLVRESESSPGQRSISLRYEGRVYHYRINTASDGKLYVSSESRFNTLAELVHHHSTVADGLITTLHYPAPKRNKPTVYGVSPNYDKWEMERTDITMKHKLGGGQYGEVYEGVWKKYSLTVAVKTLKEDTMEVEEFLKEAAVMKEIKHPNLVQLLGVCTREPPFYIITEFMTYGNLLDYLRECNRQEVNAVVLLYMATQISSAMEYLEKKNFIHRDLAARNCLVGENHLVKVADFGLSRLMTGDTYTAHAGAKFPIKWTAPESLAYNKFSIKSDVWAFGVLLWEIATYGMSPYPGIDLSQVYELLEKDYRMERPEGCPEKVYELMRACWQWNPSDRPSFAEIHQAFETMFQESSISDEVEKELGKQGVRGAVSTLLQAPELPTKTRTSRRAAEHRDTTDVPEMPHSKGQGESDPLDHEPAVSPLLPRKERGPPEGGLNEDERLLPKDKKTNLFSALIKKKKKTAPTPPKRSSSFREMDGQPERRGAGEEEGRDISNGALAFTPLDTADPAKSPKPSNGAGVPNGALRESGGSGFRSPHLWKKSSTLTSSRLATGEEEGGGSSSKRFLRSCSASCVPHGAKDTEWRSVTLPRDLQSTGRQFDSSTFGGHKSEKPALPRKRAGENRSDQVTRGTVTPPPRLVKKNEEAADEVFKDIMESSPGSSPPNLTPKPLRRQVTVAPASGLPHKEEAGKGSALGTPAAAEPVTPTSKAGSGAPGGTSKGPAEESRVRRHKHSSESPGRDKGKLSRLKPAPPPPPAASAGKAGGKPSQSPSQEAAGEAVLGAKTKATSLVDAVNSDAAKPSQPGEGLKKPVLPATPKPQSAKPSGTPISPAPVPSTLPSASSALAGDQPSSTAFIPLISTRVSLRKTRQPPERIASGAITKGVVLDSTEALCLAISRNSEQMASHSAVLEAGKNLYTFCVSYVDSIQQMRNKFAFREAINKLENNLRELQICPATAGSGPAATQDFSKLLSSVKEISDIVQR
Outline: (§2)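 Radiometric kinase profiling was run as an outsourced panel on recombinant purified enzymes.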

[8] = organism: Homo sapiens; test: Inhibition of Cdk2/Cyclin A at 10 uM; outline: as §2
[9] = organism: Homo sapiens; test: Inhibition of Cdk2/Cyclin E at 10 uM; outline: as §2
[10] = molecular target: Serine/threonine-protein kinase Chk2 (Homo sapiens) (UniProt O96017); test: Inhibition of Chk2 at 10 uM; outline: as §2
[11] = organism: Homo sapiens; test: Inhibition of PKA at 10 uM; outline: as §2
[12] = molecular target: Tyrosine-protein kinase Fes/Fps (Homo sapiens) (UniProt P07332); test: Inhibition of Fes at 10 uM; outline: as §2
[13] = molecular target: Casein kinase II subunit alpha (Homo sapiens) (UniProt P68400); test: Inhibition of CK2 at 10 uM; outline: as §2
Casein kinase II subunit alpha (Homo sapiens), sequence (P68400 whole entry, looked up): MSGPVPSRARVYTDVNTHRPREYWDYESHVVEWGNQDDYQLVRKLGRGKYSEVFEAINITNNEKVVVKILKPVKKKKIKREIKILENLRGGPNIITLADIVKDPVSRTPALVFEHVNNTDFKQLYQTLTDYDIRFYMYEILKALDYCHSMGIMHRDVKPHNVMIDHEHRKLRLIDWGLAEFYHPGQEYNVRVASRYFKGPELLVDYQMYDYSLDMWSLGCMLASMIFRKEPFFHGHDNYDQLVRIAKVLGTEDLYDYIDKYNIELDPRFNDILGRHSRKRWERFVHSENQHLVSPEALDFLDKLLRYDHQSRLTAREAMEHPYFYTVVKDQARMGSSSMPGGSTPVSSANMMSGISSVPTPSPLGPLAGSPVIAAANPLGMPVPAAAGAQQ

[14] = molecular target: RAF proto-oncogene serine/threonine-protein kinase (Homo sapiens) (UniProt P04049); test: Inhibition of c-Raf at 10 uM; outline: as §2
RAF proto-oncogene serine/threonine-protein kinase (Homo sapiens), sequence (P04049 whole entry): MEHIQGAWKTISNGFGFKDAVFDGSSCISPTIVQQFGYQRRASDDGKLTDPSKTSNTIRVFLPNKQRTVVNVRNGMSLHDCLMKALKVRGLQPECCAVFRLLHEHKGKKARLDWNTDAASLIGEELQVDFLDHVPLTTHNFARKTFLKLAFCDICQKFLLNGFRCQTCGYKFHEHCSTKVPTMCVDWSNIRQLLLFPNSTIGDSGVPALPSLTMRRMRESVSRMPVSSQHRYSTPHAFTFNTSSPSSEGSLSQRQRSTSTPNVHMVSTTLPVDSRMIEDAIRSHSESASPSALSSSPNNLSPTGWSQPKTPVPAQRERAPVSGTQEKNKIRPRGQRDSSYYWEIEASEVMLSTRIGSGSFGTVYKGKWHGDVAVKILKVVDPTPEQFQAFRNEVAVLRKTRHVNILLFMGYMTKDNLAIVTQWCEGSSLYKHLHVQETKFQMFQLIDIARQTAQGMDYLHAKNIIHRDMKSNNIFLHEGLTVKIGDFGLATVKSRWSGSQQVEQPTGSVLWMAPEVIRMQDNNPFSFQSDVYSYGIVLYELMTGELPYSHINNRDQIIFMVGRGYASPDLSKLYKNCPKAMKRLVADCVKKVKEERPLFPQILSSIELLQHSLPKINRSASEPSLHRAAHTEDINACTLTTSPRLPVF

[15] = molecular target: T2, Inhibitor of nuclear factor kappa-B kinase subunit beta (Homo sapiens) (UniProt O14920); test: Inhibition of IKK-beta at 10 uM; outline: as §2
T2 sequence (whole entry): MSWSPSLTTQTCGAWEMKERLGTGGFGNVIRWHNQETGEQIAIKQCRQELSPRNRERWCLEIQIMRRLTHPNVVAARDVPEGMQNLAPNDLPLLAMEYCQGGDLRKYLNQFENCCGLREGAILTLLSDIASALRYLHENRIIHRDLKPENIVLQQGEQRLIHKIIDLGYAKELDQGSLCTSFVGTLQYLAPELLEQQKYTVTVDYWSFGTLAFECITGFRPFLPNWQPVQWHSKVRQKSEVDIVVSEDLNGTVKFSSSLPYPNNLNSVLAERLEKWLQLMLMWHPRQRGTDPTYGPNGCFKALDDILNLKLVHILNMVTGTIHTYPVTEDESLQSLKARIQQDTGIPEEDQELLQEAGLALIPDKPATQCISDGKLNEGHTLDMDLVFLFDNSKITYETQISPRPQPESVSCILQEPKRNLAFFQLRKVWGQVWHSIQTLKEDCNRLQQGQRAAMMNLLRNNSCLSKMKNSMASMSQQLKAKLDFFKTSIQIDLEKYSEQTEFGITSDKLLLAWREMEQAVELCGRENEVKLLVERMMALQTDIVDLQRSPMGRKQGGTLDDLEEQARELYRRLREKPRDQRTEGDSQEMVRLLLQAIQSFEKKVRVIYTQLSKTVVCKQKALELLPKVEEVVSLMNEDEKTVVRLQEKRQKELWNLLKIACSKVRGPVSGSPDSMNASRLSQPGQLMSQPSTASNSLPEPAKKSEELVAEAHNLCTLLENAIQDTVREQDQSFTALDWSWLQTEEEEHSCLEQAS

[16] = molecular target: Ribosomal protein S6 kinase beta-1 (Homo sapiens) (UniProt P23443); test: Inhibition of p70S6K at 10 uM; outline: as §2
[17] = molecular target: Platelet-derived growth factor receptor beta (Homo sapiens) (UniProt P09619); test: Inhibition of PDGFRbeta at 10 uM; outline: as §2
Platelet-derived growth factor receptor beta (Homo sapiens), sequence (P09619 whole entry): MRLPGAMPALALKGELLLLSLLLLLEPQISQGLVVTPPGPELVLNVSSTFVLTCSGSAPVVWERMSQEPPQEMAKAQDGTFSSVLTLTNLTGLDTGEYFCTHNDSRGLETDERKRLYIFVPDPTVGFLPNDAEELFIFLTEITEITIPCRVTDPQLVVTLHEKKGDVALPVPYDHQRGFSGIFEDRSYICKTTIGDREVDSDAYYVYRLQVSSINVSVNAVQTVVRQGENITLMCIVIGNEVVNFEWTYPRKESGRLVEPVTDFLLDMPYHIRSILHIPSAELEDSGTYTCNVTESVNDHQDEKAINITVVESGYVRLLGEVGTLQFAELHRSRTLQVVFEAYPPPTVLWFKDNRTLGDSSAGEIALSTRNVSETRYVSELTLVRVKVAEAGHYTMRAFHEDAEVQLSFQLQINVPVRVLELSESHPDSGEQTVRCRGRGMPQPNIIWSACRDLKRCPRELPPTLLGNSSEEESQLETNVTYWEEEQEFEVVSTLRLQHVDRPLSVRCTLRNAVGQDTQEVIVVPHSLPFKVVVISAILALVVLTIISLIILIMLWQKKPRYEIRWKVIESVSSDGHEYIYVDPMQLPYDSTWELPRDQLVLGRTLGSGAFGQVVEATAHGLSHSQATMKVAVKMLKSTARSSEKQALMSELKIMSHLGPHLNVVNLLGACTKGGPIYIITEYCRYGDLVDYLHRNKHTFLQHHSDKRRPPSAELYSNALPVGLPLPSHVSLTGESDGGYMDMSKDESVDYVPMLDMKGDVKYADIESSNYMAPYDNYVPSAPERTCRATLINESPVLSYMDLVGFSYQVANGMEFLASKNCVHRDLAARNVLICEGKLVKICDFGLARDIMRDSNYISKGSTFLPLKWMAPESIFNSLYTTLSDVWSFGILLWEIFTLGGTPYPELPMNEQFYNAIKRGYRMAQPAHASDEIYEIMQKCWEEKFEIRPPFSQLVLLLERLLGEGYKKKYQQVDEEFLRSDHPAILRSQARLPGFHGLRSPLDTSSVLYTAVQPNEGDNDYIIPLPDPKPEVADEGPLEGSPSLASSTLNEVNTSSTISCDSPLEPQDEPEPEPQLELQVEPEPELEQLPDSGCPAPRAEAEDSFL

[18] = organism: Homo sapiens; test: Inhibition of PKBalpha at 10 uM; outline: as §2
[19] = molecular target: Protein kinase C alpha type (Homo sapiens) (UniProt P17252); test: Inhibition of PKCalpha at 10 uM; outline: as §2
[20] = molecular target: 3-phosphoinositide-dependent protein kinase 1 (PDPK1) (Homo sapiens) (UniProt O15530); test: Inhibition of PDK1 at 10 uM
[21] = molecular target: Mitogen-activated protein kinase 1 (ERK2) (Homo sapiens) (UniProt P28482); test: Inhibition of MAPK2 at 10 uM
Mitogen-activated protein kinase 1 (ERK2) (Homo sapiens), sequence (P28482 whole entry, looked up): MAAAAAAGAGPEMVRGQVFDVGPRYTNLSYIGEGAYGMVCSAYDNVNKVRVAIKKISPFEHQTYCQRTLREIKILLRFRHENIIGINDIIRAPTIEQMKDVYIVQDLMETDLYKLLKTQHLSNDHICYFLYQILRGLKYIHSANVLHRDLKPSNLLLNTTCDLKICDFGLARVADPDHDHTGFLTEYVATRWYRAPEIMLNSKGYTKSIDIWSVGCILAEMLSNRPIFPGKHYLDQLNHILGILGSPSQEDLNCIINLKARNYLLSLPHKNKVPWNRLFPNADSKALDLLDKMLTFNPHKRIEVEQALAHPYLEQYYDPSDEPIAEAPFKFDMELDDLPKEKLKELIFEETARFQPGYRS

T1 sequence (P08069 31-736 limits assumed): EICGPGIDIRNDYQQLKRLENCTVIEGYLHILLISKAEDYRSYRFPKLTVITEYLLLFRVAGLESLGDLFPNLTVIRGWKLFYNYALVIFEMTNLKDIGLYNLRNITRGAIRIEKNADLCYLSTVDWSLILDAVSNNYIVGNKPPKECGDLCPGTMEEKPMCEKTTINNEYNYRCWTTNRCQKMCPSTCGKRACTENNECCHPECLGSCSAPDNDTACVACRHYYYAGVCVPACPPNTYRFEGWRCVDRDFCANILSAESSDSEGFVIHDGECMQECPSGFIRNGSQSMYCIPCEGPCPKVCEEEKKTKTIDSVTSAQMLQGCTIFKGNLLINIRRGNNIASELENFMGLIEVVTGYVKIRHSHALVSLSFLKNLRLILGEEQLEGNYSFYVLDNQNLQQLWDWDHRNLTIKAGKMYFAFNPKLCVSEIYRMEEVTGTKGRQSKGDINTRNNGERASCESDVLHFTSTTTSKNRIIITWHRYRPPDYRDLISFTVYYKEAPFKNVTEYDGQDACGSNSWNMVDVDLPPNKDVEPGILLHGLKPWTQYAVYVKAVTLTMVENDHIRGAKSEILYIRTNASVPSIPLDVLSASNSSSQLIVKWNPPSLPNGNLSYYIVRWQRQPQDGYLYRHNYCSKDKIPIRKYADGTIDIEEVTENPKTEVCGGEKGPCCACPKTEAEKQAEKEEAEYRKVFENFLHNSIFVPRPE
T1 sequence (P08069 741-1367 limits assumed): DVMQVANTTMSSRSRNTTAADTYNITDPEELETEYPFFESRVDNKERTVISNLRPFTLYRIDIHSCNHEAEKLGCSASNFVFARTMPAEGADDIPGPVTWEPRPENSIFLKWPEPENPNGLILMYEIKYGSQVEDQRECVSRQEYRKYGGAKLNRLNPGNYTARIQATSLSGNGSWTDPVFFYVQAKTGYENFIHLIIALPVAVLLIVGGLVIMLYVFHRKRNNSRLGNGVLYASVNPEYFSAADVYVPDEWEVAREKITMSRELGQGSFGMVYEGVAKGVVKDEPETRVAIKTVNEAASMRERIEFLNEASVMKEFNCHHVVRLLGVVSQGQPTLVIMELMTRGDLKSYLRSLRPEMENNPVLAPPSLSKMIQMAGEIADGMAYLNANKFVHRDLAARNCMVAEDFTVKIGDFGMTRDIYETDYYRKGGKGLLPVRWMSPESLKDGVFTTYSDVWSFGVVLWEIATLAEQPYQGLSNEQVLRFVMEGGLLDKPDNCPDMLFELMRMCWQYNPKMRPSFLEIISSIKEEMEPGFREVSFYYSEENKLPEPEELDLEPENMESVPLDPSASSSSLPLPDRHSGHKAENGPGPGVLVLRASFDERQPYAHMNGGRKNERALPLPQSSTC

| pIC50 [1] | pIC50 [2] | Cmax [3] [nM] | AUC(0-inf) [4] [ng·h/mL] | bioavailability [5] [%] | half-life [6] [h] | SMILES | further results |
| --- | --- | --- | --- | --- | --- | --- | --- |
| 6.22 | 5.94 | 860 | 1760 | 47 | 1.3 | Nc1nccn2c(C3CCC3)nc(-c3cccc(OCc4ccccc4)c3)c12 | – |
| 7.09 | 6.40 | – | – | – | – | Nc1nccn2c1c(-c1cccc(OCc3ccccc3)c1)nc2[C@H]1CC[C@H](CN2CCC2)CC1 | – |
| 5.87 | – | – | – | – | – | COc1ccc(-c2nc(C3CCC3)n3ccnc(N)c23)cc1OCc1ccccc1 | – |
| 6.64 | 6.25 | – | – | – | – | NC[C@H]1CC[C@@H](c2nc(-c3cccc(OCc4ccccc4)c3)c3c(N)nccn32)CC1 | – |
| 6.92 | 6.27 | 2850 | 3930 | 47 | 2.29 | NC[C@H]1CC[C@H](c2nc(-c3cccc(OCc4ccccc4)c3)c3c(N)nccn32)CC1 | inhibition [7]: < 50%; inhibition [8]: < 50%; inhibition [9]: < 50%; inhibition [10]: < 50%; inhibition [11]: < 50%; inhibition [12]: < 50%; inhibition [13]: < 50%; inhibition [14]: < 50%; inhibition [15]: < 50%; inhibition [16]: < 50%; inhibition [17]: < 50%; inhibition [18]: < 50%; inhibition [19]: < 50%; inhibition [20]: < 50%; inhibition [21]: < 50% |
| 7.22 | 6.16 | – | – | – | – | NC[C@H]1C[C@@H](c2nc(-c3cccc(OCc4ccccc4)c3)c3c(N)nccn32)C1 | – |
| < 5.00 | – | – | – | – | – | Nc1nccn2c(C3CCC3)nc(-c3ccc(Oc4ccccc4)cc3)c12 | – |
| – | – | 2220 | 1320 | 34 | 0.63 | Nc1nccn2c1c(-c1cccc(OCc3ccccc3)c1)nc2[C@H]1CC[C@H](C(N)=O)CC1 | – |
